{"source": "paper PMC6001651", "about": "(International Journal of Biological Sciences, 2018)", "key": {"[1]": {"system": "five diverse human cancer cell lines", "experiment": "MTT anti-cancer assay, summary over five cancer cell lines", "type": "cell-based", "conditions": "read-out: IC50s over the cancer cell lines", "method_in_brief": "(§1)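 Cells were seeded at 5000/well, grown 24 h at 37 °C in 5% CO2, then serum-starved for 6 h. Test compound at ten-fold concentrations from 10^-4 to 10^-9 M in serum-free medium was added for 24 h. MTT (5 mg/ml solution) was added for 4–6 h, formazan was dissolved in DMSO and OD was read at 550 nm. IC50 came from normalised curves; three independent experiments, mean ± s.d.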"}, "[2]": {"system": "non-small cell lung cancer H157", "experiment": "MTT anti-cancer assay", "type": "cell-based, human", "conditions": "H157, 24 h", "method_in_brief": "as §1"}, "E. coli (NCTC 10418)": {"system": "E. coli (NCTC 10418)", "experiment": "Antimicrobial assay", "type": "cell-based", "method_in_brief": "(§2)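 Each organism was grown in Mueller-Hinton broth, and 10^5 CFU/mL were exposed to test compound at 1–512 μM in two-fold dilutions. Plates were incubated at 37 °C in humidified air for 16–24 h. For MBC, 20 µL from each well was plated on Mueller-Hinton agar. MBC was the lowest concentration giving no colonies.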"}, "[3]": {"system": "human prostate carcinoma PC-3", "experiment": "MTT anti-cancer assay", "type": "cell-based", "conditions": "PC-3, 24 h", "method_in_brief": "as §1"}, "E. faecalis (NCTC 12697)": {"system": "E. faecalis (NCTC 12697)", "experiment": "Antimicrobial assay", "type": "cell-based", "method_in_brief": "as §2"}, "[4]": {"system": "methicillin-resistant S. aureus (MRSA; ATCC 12493)", "experiment": "Antimicrobial assay", "type": "cell-based", "method_in_brief": "as §2"}, "Stability in serum": {"experiment": "Stability in serum", "type": "in vitro ADME", "conditions": "10% FBS in RPMI-1640, 37 °C", "method_in_brief": "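Test compound at 50 μM was incubated in RPMI-1640 with 10% FBS at 37 °C for 24 h. Every 4 h, an aliquot was mixed with two volumes of 96% ethanol, held at 4 °C for 15 min and spun at 18,000× g for 2 min. Supernatants were analysed by RP-HPLC and MALDI-TOF. % remaining was the peak area relative to a serum-free stock; three independent experiments, mean ± s.d.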"}, "[5]": {"system": "all the microorganisms that we examined", "experiment": "Antimicrobial assays, summary over all microorganisms examined", "type": "cell-based", "method_in_brief": "as §2"}, "[6]": {"system": "biofilm formation by S. aureus and P. aeruginosa", "type": "cell-based"}, "Circular dichroism": {"experiment": "Circular dichroism", "type": "physicochemical", "conditions": "100 µM peptide, 20 °C", "method_in_brief": "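Test compound at 100 µM was dissolved in 10 mM ammonium acetate or in 50% TFE (v/v in 10 mM ammonium acetate) and read in a 1-mm cuvette. Spectra covered 190–260 nm at 20 °C, with three accumulations, 200 nm/min scan speed, 1 nm bandwidth and 0.5 nm data pitch. % α-helix was estimated by K2D on DichroWeb.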"}, "[7]": {"system": "human glioblastoma astrocytoma U251MG", "experiment": "MTT anti-cancer assay", "type": "cell-based", "conditions": "U251-MG, 24 h", "method_in_brief": "as §1"}, "[8]": {"system": "human breast cancer MCF-7", "experiment": "MTT anti-cancer assay", "type": "cell-based", "conditions": "MCF-7, 24 h", "method_in_brief": "as §1"}, "S. aureus (NCTC 10788)": {"system": "S. aureus (NCTC 10788)", "experiment": "Antimicrobial assay", "type": "cell-based", "method_in_brief": "as §2"}, "S. aureus biofilm": {"system": "S. aureus biofilm", "type": "cell-based"}, "P. aeruginosa biofilm": {"system": "P. aeruginosa biofilm", "type": "cell-based"}, "[9]": {"system": "normal human microvessel endothelial cells HMEC-1", "experiment": "MTT assay on normal cells", "type": "cell-based", "method_in_brief": "as §1"}, "C. albicans (NCTC 1467)": {"system": "C. albicans (NCTC 1467)", "experiment": "Antimicrobial assay", "type": "cell-based", "method_in_brief": "as §2"}, "[10]": {"system": "P. aeruginosa (ATCC 27853)", "experiment": "Antimicrobial assay", "type": "cell-based", "method_in_brief": "as §2"}, "Haemolysis assay": {"experiment": "Haemolysis assay", "type": "cell-based", "conditions": "horse erythrocytes, 2% suspension", "method_in_brief": "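A 2% horse erythrocyte suspension in PBS was incubated with test compound at 1–512 μM for 2 h at 37 °C, with PBS and 1% Triton X-100 as controls. After centrifugation at 900× g for 5 min, supernatant absorbance was read at 550 nm. HC50 was calculated from normalised curves.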"}, "melanocyte MDA-MB-435S": {"system": "melanocyte MDA-MB-435S", "experiment": "MTT anti-cancer assay", "type": "cell-based, human", "conditions": "MBD-MB-435S, 24 h", "method_in_brief": "as §1"}}, "note": "Where no end group is shown, it is not given here.", "data": [{"substance": "RKKRRQRRRLNLKALLAVAKKIL-NH2 [tMP-C]", "values": [{"measurement": "IC50", "setting": "[1]", "value": "< 4", "unit": "µM"}, {"measurement": "IC50", "setting": "[2]", "value": 2.79, "unit": "µM"}, {"measurement": "MBC", "setting": "E. coli (NCTC 10418)", "value": 2, "unit": "µM"}, {"measurement": "MIC", "setting": "E. coli (NCTC 10418)", "value": 2, "unit": "µM"}, {"measurement": "IC50", "setting": "[3]", "value": 3.86, "unit": "µM"}, {"measurement": "MBC", "setting": "E. faecalis (NCTC 12697)", "value": 16, "unit": "µM"}, {"measurement": "MIC", "setting": "E. faecalis (NCTC 12697)", "value": 8, "unit": "µM"}, {"measurement": "MBC", "setting": "[4]", "value": 8, "unit": "µM"}, {"measurement": "MIC", "setting": "[4]", "value": 4, "unit": "µM"}, {"measurement": "serum stability (in words)", "setting": "Stability in serum", "value": "poor serum stability"}, {"measurement": "MIC and MBC values", "setting": "[5]", "value": "at most 16 µM"}, {"measurement": "maximum MBIC", "setting": "[6]", "value": 32, "unit": "µM"}, {"measurement": "% α-helix 10 mM NH4AC", "setting": "Circular dichroism; 10 mM NH4AC buffer", "value": 9, "unit": "%"}, {"measurement": "% α-helix 50% TFE (v/v)", "setting": "Circular dichroism; 50% TFE in 10 mM NH4AC", "value": 28, "unit": "%"}, {"measurement": "IC50", "setting": "[7]", "value": 3.36, "unit": "µM"}, {"measurement": "IC50", "setting": "[8]", "value": 3.7, "unit": "µM"}, {"measurement": "MBC", "setting": "S. aureus (NCTC 10788)", "value": 4, "unit": "µM"}, {"measurement": "MIC", "setting": "S. aureus (NCTC 10788)", "value": 4, "unit": "µM"}, {"measurement": "MBIC", "setting": "S. aureus biofilm; S. aureus biofilm formation", "value": 32, "unit": "µM"}, {"measurement": "MBEC", "setting": "S. aureus biofilm; S. aureus existing biofilm", "value": 256, "unit": "µM"}, {"measurement": "MBIC", "setting": "P. aeruginosa biofilm; P. aeruginosa biofilm formation", "value": 8, "unit": "µM"}, {"measurement": "MBEC", "setting": "P. aeruginosa biofilm; P. aeruginosa existing biofilm", "value": 128, "unit": "µM"}, {"measurement": "inhibitory effect", "setting": "[9]; HMEC-1, concentration of 10 µM", "value": 60, "unit": "%"}, {"measurement": "IC50", "setting": "[9]; HMEC-1 normal cells, 24 h, MTT", "value": 9.18, "unit": "µM"}, {"measurement": "MBC", "setting": "C. albicans (NCTC 1467)", "value": 2, "unit": "µM"}, {"measurement": "MIC", "setting": "C. albicans (NCTC 1467)", "value": 2, "unit": "µM"}, {"measurement": "MBC", "setting": "[10]", "value": 4, "unit": "µM"}, {"measurement": "MIC", "setting": "[10]", "value": 4, "unit": "µM"}, {"measurement": "HC50 at 2 h", "setting": "Haemolysis assay", "value": 77.9, "unit": "µM"}, {"measurement": "IC50", "setting": "melanocyte MDA-MB-435S", "value": 3.86, "unit": "µM"}]}]}
